Reference: ChEMBL document CHEMBL1144391, “New pyrazolo[1',5':1,6]pyrimido[4,5-d]pyridazin-4(3H)-ones as potent and selective PDE5 inhibitors” (Bioorg Med Chem Lett, 2005)

Legend:
[1] = target: T1, Phosphodiesterase 6 (Bos taurus) (UniProt P23439+P16586+P11541+P22571+P04972+Q95142); assay: Percentage inhibition of bovine Phosphodiesterase 6 at 0.2 uM (n=2-3); format: protein assay
Outline: (§1)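 Enzyme purified from bovine retinas; cyclic nucleotide phosphodiesterase activity measured by a two-step procedure. Values are either IC50 or percent inhibition at the single test concentration stated.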

[2] = target: T2, cGMP-specific 3',5'-cyclic phosphodiesterase (Homo sapiens, UniProt O76074); assay: Percentage inhibition of human Phosphodiesterase 5 at 20 uM (n=2-3)
Outline: (§2)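 Phosphodiesterase 5 purified from human platelets; activity measured by a two-step cyclic nucleotide phosphodiesterase procedure. Percent inhibition recorded at the single stated concentration.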

[3] = target: T2, cGMP-specific 3',5'-cyclic phosphodiesterase; assay: Inhibition of human Phosphodiesterase 5 (n=2-3)
[4] = target: T1, Phosphodiesterase 6 (Bos taurus); assay: Percentage inhibition of bovine Phosphodiesterase 6 at 2 uM (n=2-3); format: protein assay; outline: as §1
[5] = target: T2, cGMP-specific 3',5'-cyclic phosphodiesterase; assay: Percentage inhibition of human Phosphodiesterase 5 at 2 uM (n=2-3); outline: as §2
Phosphodiesterase 6 = assay: Inhibition of bovine Phosphodiesterase 6 (n=2-3); format: protein assay, Bos taurus
[6] = Half-life was observed; format: ADME
[7] = target: T2, cGMP-specific 3',5'-cyclic phosphodiesterase; assay: Percentage inhibition of human Phosphodiesterase 5 at 0.2 uM (n=2-3); outline: as §2

Row | SMILES | IC50 [3] [nM] | inhibition [4] [%] | other results
1 | Cc1nn(Cc2ccccc2)c(=O)c2nc(C)n3nc(-c4ccc([N+](=O)[O-])cc4)cc3c12 | – | – | inhibition [1]: 14.4%; inhibition [2]: 65.5%
2 | Cc1nn(Cc2ccccc2)c(=O)c2nc(C)n3nc(-c4ccccc4)cc3c12 | 160 | 25 | –
3 | CCOCc1nc2c(=O)n(Cc3ccccc3)nc(C)c2c2cc(-c3ccccc3)nn12 | 350 | 45 | –
4 | Cc1nn(Cc2ccccc2)c(=O)c2nc(-c3cccnc3)n3nc(-c4ccccc4)cc3c12 | 180 | 17.7 | –
5 | COCc1nc2c(=O)n(Cc3ccccc3)nc(C)c2c2cc(-c3ccccc3)nn12 | 100 | 53.3 | –
6 | Cc1nn(Cc2ccccc2)c(=O)c2nc(-c3ccncc3)n3nc(-c4ccccc4)cc3c12 | – | -4.8 | inhibition [5]: 69%
7 | Cc1nn(Cc2ccccc2)c(=O)c2nc(C)n3nc(-c4ccc(N)cc4)cc3c12 | 920 | 4.5 | –
8 | Cc1nn(Cc2ccccc2)c(=O)c2nc(Cc3ccccc3)n3nc(-c4ccccc4)cc3c12 | – | 13.6 | inhibition [5]: 22.5%
9 | Cc1nn(Cc2ccccc2)c(=O)c2nc(CC3CCCC3)n3nc(-c4ccccc4)cc3c12 | – | 4.2 | inhibition [5]: 18.2%
10 | Cc1nn(Cc2ccccc2)c(=O)c2nc(-c3ccccc3)n3nc(-c4ccccc4)cc3c12 | 81 | – | IC50 (Phosphodiesterase 6): 2800 nM
11 | Cc1nn(Cc2ccccc2)c(=O)c2nc(Cc3ccncc3)n3nc(-c4ccccc4)cc3c12 | 450 | 20.4 | –
12 | Cc1ccccc1-c1nc2c(=O)n(Cc3ccccc3)nc(C)c2c2cc(-c3ccccc3)nn12 | – | – | inhibition [5]: 55.1%
13 | Cc1nn(Cc2ccccc2)c(=O)c2nc(C)n3nc(-c4ccc5c(c4)OCO5)cc3c12 | – | – | IC50 (Phosphodiesterase 6): 78000 nM
14 | Cc1nn(Cc2ccccc2)c(=O)c2nc(CCC(=O)O)n3nc(-c4ccccc4)cc3c12 | 430 | – | IC50 (Phosphodiesterase 6): 590 nM
15 | Cc1nn(Cc2ccccc2)c(=O)c2nc(CCCC(=O)O)n3nc(-c4ccccc4)cc3c12 | 30 | – | IC50 (Phosphodiesterase 6): 110 nM
16 | Cc1nn(Cc2ccc([N+](=O)[O-])cc2)c(=O)c2nc(C)n3nc(-c4ccccc4)cc3c12 | – | 10.4 | inhibition [2]: 65.9%
17 | CCC(C)c1nc2c(=O)n(Cc3ccccc3)nc(C)c2c2cc(-c3ccccc3)nn12 (centres undefined) | 34 | 42.5 | –

Row | SMILES | IC50 [3] [nM] | inhibition [4] [%] | other results
18 | Cc1nn(Cc2ccccc2)c(=O)c2nc(-c3ccccn3)n3nc(-c4ccccc4)cc3c12 | 81 | 21.3 | –
19 | CN1CC(=O)N2[C@H](c3ccc4c(c3)OCO4)c3[nH]c4ccccc4c3C[C@@H]2C1=O | – | – | half-life [6]: > 17 h
20 | Cc1nn(Cc2ccccc2)c(=O)c2nc(C)n3nc(C(C)(C)C)cc3c12 | – | – | inhibition [5]: 31%
21 | Cc1nn(Cc2ccccc2)c(=O)c2nc(/C=C/C(=O)O)n3nc(-c4ccccc4)cc3c12 | 320 | – | IC50 (Phosphodiesterase 6): 580 nM
22 | Cc1nn(Cc2cccc(OP(=O)(O)O)c2)c(=O)c2nc(C)n3nc(-c4ccccc4)cc3c12 | 230 | – | inhibition [1]: 28.6%
23 | CSCc1nc2c(=O)n(Cc3ccccc3)nc(C)c2c2cc(-c3ccccc3)nn12 | 100 | 38.1 | –
24 | Cc1cccc(-c2nc3c(=O)n(Cc4ccccc4)nc(C)c3c3cc(-c4ccccc4)nn23)c1 | 75 | 11.5 | –
25 | CCC(C)c1nc2c(=O)n(Cc3ccccc3)nc(C)c2c2cc(-c3ccccn3)nn12 (centres undefined) | 39 | 34.6 | –
26 | Cc1nn(Cc2ccccc2)c(=O)c2nc(CC3CCCCC3)n3nc(-c4ccccc4)cc3c12 | – | 19.2 | inhibition [5]: 33.6%
27 | Cc1nn(Cc2ccccc2)c(=O)c2nc(C)n3nc(-c4ccccn4)cc3c12 | 270 | – | IC50 (Phosphodiesterase 6): 10000 nM
28 | CCC(CC)c1nc2c(=O)n(Cc3ccccc3)nc(C)c2c2cc(-c3ccccc3)nn12 | 67 | 37.4 | –
29 | CCC(C)c1nc2c(=O)n(Cc3cccc(OP(=O)(O)O)c3)nc(C)c2c2cc(-c3ccccc3)nn12 (centres undefined) | 59 | 66.9 | –
30 | Cc1nn(Cc2ccccc2)c(=O)c2nc(CCc3ccccc3)n3nc(-c4ccccc4)cc3c12 | 980 | – | IC50 (Phosphodiesterase 6): 30000 nM
31 | Cc1nn(CC2CCCCC2)c(=O)c2nc(C)n3nc(-c4ccccc4)cc3c12 | 3100 | – | IC50 (Phosphodiesterase 6): 11000 nM
32 | Cc1nn(Cc2ccccc2)c(=O)c2nc(CCCCC(=O)O)n3nc(-c4ccccc4)cc3c12 | 90 | – | IC50 (Phosphodiesterase 6): 63 nM
33 | Cc1nn(-c2ccccc2)c(=O)c2nc(C)n3nc(-c4ccccc4)cc3c12 | – | – | inhibition [1]: 3.7%; inhibition [7]: 11.9%
34 | Cc1nn(Cc2ccc(N)cc2)c(=O)c2nc(C)n3nc(-c4ccccc4)cc3c12 | 1100 | – | IC50 (Phosphodiesterase 6): 2000 nM
